# Measurements from ChEMBL document CHEMBL6092210, “Synthesis, in vitro and in vivo biological evaluation of novel dual compounds targeting both acetylcholinesterase and serotonergic 5-HT4 receptors with potential interest in the treatment of Alzheimer's disease” (Eur J Med Chem, 2024).
# pIC50: −log10 of the molar value.
# How the values were obtained:
# [1] = Toxicity in C57BL/6 mouse assessed as memory impairment at 0.3 mg/kg, ip incubated for 30 mins by novel object recognition test; format: organism-based; conditions: in vivo, 0.5 h
# [2] = Toxicity in C57BL/6 mouse assessed as reversal of scopolamine-induced spontaneous alternation deficit at 3 mg/kg, sc incubated for 30 mins; format: organism-based; conditions: in vivo, 0.5 h
# [3] = Toxicity in C57BL/6 mouse assessed as spontaneous locomotor activity at 10 mg/kg, ip incubated for 30 mins; format: organism-based; conditions: in vivo, 0.5 h
# [4] = Drug metabolism in dog liver microsome measured at 10 mins by UPLC/QE-orbitrap-MS method; format: ADME, Canis lupus familiaris; conditions: microsomes
# Method in brief: (§1)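 Test compound as fumarate salt incubated with human, dog, mouse or rat liver microsomes over 0–60 min. Parent remaining measured by UPLC/QE-orbitrap-MS as relative LC/MS peak area (% of 0 min), n = 1.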
# [5] = Drug metabolism in mouse liver microsome measured at 10 mins by UPLC/QE-orbitrap-MS method; format: ADME; conditions: microsomes; method in brief: as §1
# [6] = Drug metabolism in rat liver microsome measured at 10 mins by UPLC/QE-orbitrap-MS method; format: ADME; conditions: microsomes; method in brief: as §1
# [7] = Drug metabolism in human liver microsome measured at 20 mins by UPLC/QE-orbitrap-MS method; format: ADME; conditions: microsomes; method in brief: as §1
# [8] = Drug metabolism in dog liver microsome measured at 20 mins by UPLC/QE-orbitrap-MS method; format: ADME, Canis lupus familiaris; conditions: microsomes; method in brief: as §1
# [9] = Drug metabolism in mouse liver microsome measured at 20 mins by UPLC/QE-orbitrap-MS method; format: ADME; conditions: microsomes; method in brief: as §1
# [10] = Drug metabolism in rat liver microsome measured at 20 mins by UPLC/QE-orbitrap-MS method; format: ADME; conditions: microsomes; method in brief: as §1
# [11] = Drug metabolism in human liver microsome measured at 40 mins by UPLC/QE-orbitrap-MS method; format: ADME; conditions: microsomes; method in brief: as §1
# [12] = Drug metabolism in dog liver microsome measured at 40 mins by UPLC/QE-orbitrap-MS method; format: ADME, Canis lupus familiaris; conditions: microsomes; method in brief: as §1
# [13] = Drug metabolism in rat liver microsome measured at 40 mins by UPLC/QE-orbitrap-MS method; format: ADME; conditions: microsomes; method in brief: as §1
# [14] = Drug metabolism in human liver microsome measured at 60 mins by UPLC/QE-orbitrap-MS method; format: ADME; conditions: microsomes, 1 h; method in brief: as §1
# [15] = Drug metabolism in dog liver microsome measured at 60 mins by UPLC/QE-orbitrap-MS method; format: ADME, Canis lupus familiaris; conditions: microsomes, 1 h; method in brief: as §1
# [16] = Drug metabolism in mouse liver microsome measured at 60 mins by UPLC/QE-orbitrap-MS method; format: ADME; conditions: microsomes, 1 h; method in brief: as §1
# Cytochrome P450 1A2 = target: T1, Cytochrome P450 1A2 (Homo sapiens, UniProt P05177); experiment: Inhibition of CYP1A2 in human liver microsomes using phenacetin as substrate; format: ADME, Microsome
# T1 sequence (P05177 whole entry): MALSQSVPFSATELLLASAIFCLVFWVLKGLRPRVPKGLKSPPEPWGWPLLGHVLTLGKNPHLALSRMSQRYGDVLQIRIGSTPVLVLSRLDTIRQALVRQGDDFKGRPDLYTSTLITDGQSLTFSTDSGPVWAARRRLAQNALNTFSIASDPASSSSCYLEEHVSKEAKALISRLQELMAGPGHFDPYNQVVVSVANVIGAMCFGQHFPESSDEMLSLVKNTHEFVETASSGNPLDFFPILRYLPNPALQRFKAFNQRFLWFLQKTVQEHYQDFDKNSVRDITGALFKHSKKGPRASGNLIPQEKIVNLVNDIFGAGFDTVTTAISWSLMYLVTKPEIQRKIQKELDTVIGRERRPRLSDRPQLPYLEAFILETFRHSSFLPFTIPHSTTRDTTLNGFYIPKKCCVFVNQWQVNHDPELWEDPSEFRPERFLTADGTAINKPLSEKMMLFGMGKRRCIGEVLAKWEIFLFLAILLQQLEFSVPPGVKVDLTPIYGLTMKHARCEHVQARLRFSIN
# Method in brief: (§2)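 Human liver microsomes with a cocktail of CYP-specific probe substrates; metabolite formation monitored for each probe reaction. Test compound (fumarate) at 0.01, 0.1, 1, 10 and 100 μM. Control inhibitors run at a single concentration for each probe reaction. IC50 estimated.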
# Cytochrome P450 2C8 = target: T2, Cytochrome P450 2C8 (Homo sapiens, UniProt P10632); experiment: Inhibition of CYP2C8 in human liver microsomes using repaglinide as substrate; format: ADME, Microsome; method in brief: as §2
# T2 sequence (P10632 whole entry): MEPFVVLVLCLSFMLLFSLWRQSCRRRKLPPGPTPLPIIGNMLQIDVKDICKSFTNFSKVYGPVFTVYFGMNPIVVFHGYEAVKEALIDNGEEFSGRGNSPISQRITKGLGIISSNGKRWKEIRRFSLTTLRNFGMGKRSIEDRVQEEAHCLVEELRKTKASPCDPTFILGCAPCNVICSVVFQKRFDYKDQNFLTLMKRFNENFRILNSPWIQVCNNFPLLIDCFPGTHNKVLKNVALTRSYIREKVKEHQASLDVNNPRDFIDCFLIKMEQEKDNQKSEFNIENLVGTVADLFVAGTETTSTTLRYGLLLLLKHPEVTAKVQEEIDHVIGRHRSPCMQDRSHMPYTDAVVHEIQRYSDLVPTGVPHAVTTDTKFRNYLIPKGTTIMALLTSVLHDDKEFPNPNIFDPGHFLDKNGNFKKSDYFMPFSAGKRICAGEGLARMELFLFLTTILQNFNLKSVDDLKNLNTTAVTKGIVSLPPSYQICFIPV
# Cytochrome P450 2C19 = Cytochrome P450 2C19 (Homo sapiens, UniProt P33261); experiment: Inhibition of CYP2C19 in human liver microsomes using omeprazole as substrate; format: ADME, Microsome; method in brief: as §2
# Sequence of Cytochrome P450 2C19 (P33261 whole entry): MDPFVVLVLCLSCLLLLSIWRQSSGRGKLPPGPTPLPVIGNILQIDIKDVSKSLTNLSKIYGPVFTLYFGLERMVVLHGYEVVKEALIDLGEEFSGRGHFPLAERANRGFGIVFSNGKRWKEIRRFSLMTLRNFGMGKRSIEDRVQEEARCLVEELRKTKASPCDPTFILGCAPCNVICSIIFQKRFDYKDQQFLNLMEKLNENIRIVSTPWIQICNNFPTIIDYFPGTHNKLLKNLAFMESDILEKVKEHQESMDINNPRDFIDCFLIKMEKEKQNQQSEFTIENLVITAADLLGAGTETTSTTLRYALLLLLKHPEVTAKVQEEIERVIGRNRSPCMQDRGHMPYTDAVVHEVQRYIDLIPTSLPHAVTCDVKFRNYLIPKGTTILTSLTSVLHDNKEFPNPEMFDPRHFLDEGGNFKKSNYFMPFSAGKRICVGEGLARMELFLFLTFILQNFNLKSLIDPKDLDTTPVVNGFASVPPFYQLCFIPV
# Cytochrome P450 2D6 = Cytochrome P450 2D6 (Homo sapiens, UniProt P10635); experiment: Inhibition of CYP2D6 in human liver microsomes using dextromethorphan as substrate; format: ADME, Microsome; method in brief: as §2
# Sequence of Cytochrome P450 2D6 (P10635 whole entry): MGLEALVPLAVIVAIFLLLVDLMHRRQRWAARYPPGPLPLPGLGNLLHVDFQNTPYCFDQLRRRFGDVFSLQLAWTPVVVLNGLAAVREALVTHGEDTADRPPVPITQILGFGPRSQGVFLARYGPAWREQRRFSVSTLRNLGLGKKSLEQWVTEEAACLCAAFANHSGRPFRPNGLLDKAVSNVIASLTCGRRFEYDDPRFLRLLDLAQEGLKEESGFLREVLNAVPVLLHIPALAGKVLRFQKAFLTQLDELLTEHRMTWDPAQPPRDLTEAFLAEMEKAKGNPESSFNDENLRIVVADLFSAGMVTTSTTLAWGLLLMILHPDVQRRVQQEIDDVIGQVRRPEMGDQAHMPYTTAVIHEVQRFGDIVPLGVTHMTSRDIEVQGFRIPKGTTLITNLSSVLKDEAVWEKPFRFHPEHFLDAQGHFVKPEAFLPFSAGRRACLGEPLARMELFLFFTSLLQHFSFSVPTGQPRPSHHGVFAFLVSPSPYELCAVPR
# Cytochrome P450 3A4 [17] = target: T3, Cytochrome P450 3A4 (Homo sapiens, UniProt P08684); experiment: Inhibition of CYP3A4 in human liver microsomes using Omeprazole as substrate; format: ADME, Microsome; method in brief: as §2
# T3 sequence (P08684 whole entry): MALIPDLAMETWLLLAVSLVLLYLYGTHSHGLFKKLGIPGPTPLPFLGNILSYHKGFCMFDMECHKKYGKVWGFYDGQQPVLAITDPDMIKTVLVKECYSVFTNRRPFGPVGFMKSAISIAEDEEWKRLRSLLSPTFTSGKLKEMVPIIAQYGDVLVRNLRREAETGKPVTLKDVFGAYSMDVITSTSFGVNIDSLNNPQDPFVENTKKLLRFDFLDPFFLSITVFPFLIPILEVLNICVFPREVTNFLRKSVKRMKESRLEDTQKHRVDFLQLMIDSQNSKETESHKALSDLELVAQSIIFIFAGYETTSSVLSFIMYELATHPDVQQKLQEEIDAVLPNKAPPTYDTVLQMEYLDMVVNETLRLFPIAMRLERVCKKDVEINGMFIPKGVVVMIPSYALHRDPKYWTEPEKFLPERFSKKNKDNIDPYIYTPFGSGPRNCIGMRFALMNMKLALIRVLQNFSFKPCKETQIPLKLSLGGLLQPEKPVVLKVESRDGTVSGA
# Cytochrome P450 3A4 [18] = target: T3, Cytochrome P450 3A4; experiment: Inhibition of CYP3A4 in human liver microsomes using Testosterone as substrate; format: ADME, Microsome; method in brief: as §2
# Cytochrome P450 3A4 [19] = target: T3, Cytochrome P450 3A4; experiment: Inhibition of CYP3A4 in human liver microsomes using Midazolam as substrate; format: ADME, Microsome; method in brief: as §2
# [20] = Clearance in C57BL6 mouse at 0.3 to 3 mg/kg, iv; format: ADME, organism-based; conditions: in vivo, dose 0.3-3 mg/kg
# Method in brief: (§3)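 Single iv dose of 0.3, 1 or 3 mg/kg in 0.9 % saline, three animals per dose (C57Bl6 mice, Wistar rats). Terminal cardiac-puncture blood under isoflurane at six time points. Plasma protein-precipitated and assayed by UHPLC–MS/MS (LLOQ 1 ng/mL). Parameters from non-compartmental analysis.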
# [21] = Clearance in C57BL6 mouse at 3 mg/kg, iv; format: ADME, organism-based; conditions: in vivo; method in brief: as §3
# [22] = Volume of distribution in C57BL6 mouse at 0.3 to 3 mg/kg, iv; format: ADME, organism-based; conditions: in vivo, dose 0.3-3 mg/kg
# Method in brief: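 Pharmacokinetics in C57Bl6 mice given the compound iv at 0.3, 1 or 3 mg/kg in 0.9 % saline (10 mL/kg), three animals per dose. Terminal cardiac blood taken under isoflurane at six time points. Plasma analyzed by UHPLC–MS/MS (LLOQ 1 ng/mL). Parameters derived by non-compartmental analysis.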
# [23] = Half life in C57BL6 mouse at 0.3 to 3 mg/kg, iv; format: ADME, organism-based; conditions: in vivo, dose 0.3-3 mg/kg; method in brief: as §3
# [24] = Half life in Wistar rat at 0.3 to 3 mg/kg, iv; format: ADME, organism-based; conditions: in vivo, dose 0.3-3 mg/kg; method in brief: as §3
# [25] = MRT in C57BL6 mouse at 0.3 to 3 mg/kg, iv; format: ADME, organism-based; conditions: in vivo, dose 0.3-3 mg/kg; method in brief: as §3
structure (smiles),measurement,setting,value
COc1cc(N)c(F)cc1C(=O)CCC1CCN(CC2CCCCC2)CC1.O=C(O)/C=C/C(=O)O,Activity,[1],Non-toxic
same,Activity,[2],Non-toxic
same,Activity,[3],Non-toxic
same,Drug metabolism,[4],77%
same,Drug metabolism,[5],63%
same,Drug metabolism,[6],26%
same,Drug metabolism,[7],78%
same,Drug metabolism,[8],60%
same,Drug metabolism,[9],44%
same,Drug metabolism,[10],10%
same,Drug metabolism,[11],63%
same,Drug metabolism,[12],40%
same,Drug metabolism,[13],6%
same,Drug metabolism,[14],59%
same,Drug metabolism,[15],29%
same,Drug metabolism,[16],17%
same,pIC50,Cytochrome P450 1A2,4.08
same,pIC50,Cytochrome P450 2C8,< 4.00
same,pIC50,Cytochrome P450 2C19,5.14
same,pIC50,Cytochrome P450 2D6,6.22
same,pIC50,Cytochrome P450 3A4 [17],5.27
same,pIC50,Cytochrome P450 3A4 [18],5.10
same,pIC50,Cytochrome P450 3A4 [19],4.64
same,clearance,[20],35.5 mL/min/kg
same,clearance,[21],191 mL/min/kg
same,Vd,[22],3.6 L/kg
same,half-life,[23],47.8 min
same,half-life,[24],46.1 min
same,MRT,[25],69 min
